Active and inactive are the calls of the source. No cut-off for these calls is given here.
Columns and labels:
Oryctolagus cuniculus [1] = experiment: Tested for inhibition of thromboxane formation in rabbit platelets at 2 hr by administration of 0.3 mg/kg intravenous bolus dose; assay type: functional
Outline: (§1)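 Rabbits given compound in 0.9% sterile saline IV, as a bolus or by infusion pump. Blood drawn 5 min predose and at 0.5, 1, 2 and 3 h, then clotted 2 h at 37 °C and held 2 h on ice. Serum mixed with indomethacin, stored at -20 °C, and diluted in pH 7.4 phosphate buffer. TXB2 measured by direct RIA.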

Oryctolagus cuniculus [2] = experiment: Tested for inhibition of thromboxane formation in rabbit platelets at 3 hr by administration of 0.3 mg/kg intravenous bolus dose; assay type: functional; outline: as §1
Homo sapiens = species on record: Homo sapiens; experiment: Tested for inhibition of thromboxane formation in human platelets; assay type: functional
Outline: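 Platelets from four healthy human volunteers were isolated with a small amount of prostaglandin E1 to prevent aggregation, then treated with compound, standard or vehicle. TXB2 measured by direct RIA. IC50 is read graphically from percent inhibition vs log concentration curves.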

Oryctolagus cuniculus [3] = experiment: Tested for inhibition of thromboxane formation in rabbit platelets at 0.5 hr by administration of 0.5 mg/kg/h perfused dose; assay type: functional; outline: as §1
Oryctolagus cuniculus [4] = experiment: Tested for inhibition of thromboxane formation in rabbit platelets at 1.0 hr by administration of 0.1 mg/kg intravenous bolus dose; assay type: functional; outline: as §1
Oryctolagus cuniculus [5] = experiment: Tested for inhibition of thromboxane formation in rabbit platelets at 1.0 hr by administration of 0.5 mg/kg/h perfused dose; assay type: functional; outline: as §1
Oryctolagus cuniculus [6] = experiment: Tested for inhibition of thromboxane formation in rabbit platelets at 2 hr by administration of 0.1 mg/kg intravenous bolus dose; assay type: functional; outline: as §1
Oryctolagus cuniculus [7] = experiment: Tested for inhibition of thromboxane formation in rabbit platelets at 3 hr by administration of 0.1 mg/kg intravenous bolus dose; assay type: functional; outline: as §1
Oryctolagus cuniculus [8] = experiment: Tested for inhibition of thromboxane formation in rabbit platelets at 0.5 hr by administration of 0.3 mg/kg intravenous bolus dose; assay type: functional; outline: as §1
Oryctolagus cuniculus [9] = experiment: Tested for inhibition of thromboxane formation in rabbit platelets at 1.0 hr by administration of 0.3 mg/kg intravenous bolus dose; assay type: functional; outline: as §1
Oryctolagus cuniculus [10] = experiment: Tested for inhibition of thromboxane formation in rabbit platelets at 0.5 hr by administration of 0.1 mg/kg intravenous bolus dose; assay type: functional; outline: as §1
[11] = molecular target: T1, Thromboxane-A synthase (Rattus norvegicus) (UniProt P49430); experiment: Tested for antihypertensive activity in spontaneously hypertensive rats at 100 mg/kg peroral dosage for 2 days; I is inactive; assay type: functional, organism-based; parameters: dose 100 mg/kg
T1 sequence (whole entry): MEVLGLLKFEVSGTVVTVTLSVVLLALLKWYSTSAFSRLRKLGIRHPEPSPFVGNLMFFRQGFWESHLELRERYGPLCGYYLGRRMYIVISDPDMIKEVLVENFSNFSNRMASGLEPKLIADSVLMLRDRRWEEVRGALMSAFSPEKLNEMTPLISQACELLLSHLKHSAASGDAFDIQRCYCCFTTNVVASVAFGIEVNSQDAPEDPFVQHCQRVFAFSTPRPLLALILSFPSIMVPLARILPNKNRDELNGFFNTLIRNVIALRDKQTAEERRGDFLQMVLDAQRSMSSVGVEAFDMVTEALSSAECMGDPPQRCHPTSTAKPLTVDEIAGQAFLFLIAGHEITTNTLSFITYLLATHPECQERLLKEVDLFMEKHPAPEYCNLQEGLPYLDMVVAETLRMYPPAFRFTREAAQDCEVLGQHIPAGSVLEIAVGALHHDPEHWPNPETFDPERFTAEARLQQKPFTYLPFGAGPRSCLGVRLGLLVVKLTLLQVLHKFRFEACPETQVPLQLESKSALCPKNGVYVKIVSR
Outline: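 Male 16-week-old Okamoto SHR (mean arterial pressure about 170 mmHg) gavaged with compound suspended in 2% preboiled starch (50 mg/mL) at 100 mg/kg or less, with 0.9% NaCl load 25 mL/kg; identical second dose without saline 24 h later. Mean arterial pressure measured 28 h after first dose; one to three rats per compound.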

Oryctolagus cuniculus [12] = experiment: Tested for inhibition of thromboxane formation in rabbit platelets at 1.0 hr by administration of 10 mg/kg intravenous bolus dose; assay type: functional; outline: as §1
Oryctolagus cuniculus [13] = experiment: Tested for inhibition of thromboxane formation in rabbit platelets at 3 hr by administration of 10 mg/kg intravenous bolus dose; assay type: functional; outline: as §1
Thromboxane-A synthase = molecular target: T2, Thromboxane-A synthase (Rattus norvegicus, UniProt P49430); experiment: Tested for inhibition of thromboxane synthetase from spontaneously hypertensive rats
T2 sequence (P49430 whole entry): T1 sequence (whole entry)
Outline: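 Washed SHR platelets in oxygenated Krebs phosphate buffer pH 7.4 (4.5-6.0 X 10^4 platelets/µL) incubated with vehicle or drug 10 min at 37 °C; stopped with ice and citric acid. TXB2 measured by direct RIA. Percent inhibition is relative to vehicle controls after background subtraction. IC50 is read from a plot of inhibition vs log concentration.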

| SMILES | inhibition in vivo at 0.3 mg/kg (Oryctolagus cuniculus [1]) | inhibition in vivo at 0.3 mg/kg (Oryctolagus cuniculus [2]) | IC50 (Homo sapiens) | inhibition in vivo at 0.5 mg/kg/h (Oryctolagus cuniculus [3]) | inhibition in vivo at 0.1 mg/kg (Oryctolagus cuniculus [4]) | inhibition in vivo at 0.5 mg/kg (Oryctolagus cuniculus [5]) | inhibition in vivo at 0.1 mg/kg (Oryctolagus cuniculus [6]) | inhibition in vivo at 0.1 mg/kg (Oryctolagus cuniculus [7]) | inhibition in vivo at 0.3 mg/kg (Oryctolagus cuniculus [8]) | inhibition in vivo at 0.3 mg/kg (Oryctolagus cuniculus [9]) | inhibition in vivo at 0.1 mg/kg (Oryctolagus cuniculus [10]) | Activity [11] | inhibition in vivo at 10 mg/kg (Oryctolagus cuniculus [12]) | inhibition in vivo at 10 mg/kg (Oryctolagus cuniculus [13]) | IC50 (Thromboxane-A synthase) |
| --- | --- | --- | --- | --- | --- | --- | --- | --- | --- | --- | --- | --- | --- | --- | --- |
| CC(Cn1ccnc1)Cn1c(=O)[nH]c2cc(Cl)ccc2c1=O (stereo unspecified) | 60.8% | 53.1% | 21.2 nM | 95.9% | 62.8% | 98.1% | 39.5% | 46.2% | 88.9% | 82.8% | 73.6% |  |  |  |  |
| O=C(O)c1ccc(OCCn2ccnc2)cc1 [DAZOXIBEN] | 13.6% | 22.8% | 5030 nM |  |  |  |  |  | 45.9% | 30.1% |  | inactive | 94.7% | 74.5% |  |
| CC(CNC(=O)c1ccccc1N)Cn1ccnc1 (stereo unspecified) |  |  |  |  |  |  |  |  |  |  |  | inactive |  |  | 2500 nM |

— ChEMBL document CHEMBL1123918, “Thromboxane synthetase inhibitors and antihypertensive agents. 4. N-[(1H-imidazol-1-yl)alkyl] derivatives of quinazoline-2,4(1H,3H)-diones, quinazolin-4(3H)-ones, and 1,2,3-benzotriazin-4(3H)-ones” (J Med Chem, 1987)
